≈ marks a conversion by molar mass, not a printed value. Calls of active or inactive are those of the source. The calls are words filed in the database; no cut-off is given here.
Tested on: Escherichia coli
Experiment: Antibacterial activity against Escherichia coli tolC CGSC 5633
Format: functional
Conditions: not given

First: C=CCN1C(=O)/C(=C/c2cccc(C(=O)O)c2)SC1=S
Second: C=CCN1C(=O)/C(=C/c2ccc(-c3cccc(C(=O)O)c3)o2)SC1=S
The MIC of the first is higher: at least 100 µg/mL for the first, 6.25 µg/mL (≈ 16.8 µM) for the second.

Compared with C=CCN1C(=O)/C(=C/c2ccc(-c3ccc(C(N)=O)cc3)o2)SC1=S, C=CCN1C(=O)/C(=C/c2ccc(-c3ccc(CCC(=O)O)cc3)o2)SC1=S is 8-fold higher in MIC: 1.56 µg/mL (≈ 4.21 µM) for the first, 12.5 µg/mL (≈ 31.3 µM) for the second.

Going from C=CCN1C(=O)/C(=C/c2ccc(-c3ccccc3)o2)SC1=S to C=CCN1C(=O)/C(=C/c2cc(C)n(-c3cccc(C(=O)O)c3)c2C)SC1=S, the MIC rises from 3.13 µg/mL (≈ 9.56 µM) to 50 µg/mL (≈ 125 µM) (16-fold).

C=CCN1C(=O)/C(=C/c2cc(C)n(CC)c2C)SC1=S gave an MIC of at least 100 µg/mL.

Tested on: Staphylococcus epidermidis
Experiment: Antibacterial activity against Staphylococcus epidermidis 48155 biofilms assessed as bacterial count per well at 8 times MIC after 24 hrs
Format: functional
Conditions: not given
How it was run: (§1)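 Biofilms from 10⁷ CFU/mL inoculum in MHB grown 24 h at 37 °C, rinsed, then exposed 24 h at 37 °C without shaking in MHB to compound at 8× MIC. Washed, DMSO-lysed, ATP bioluminescence read (luciferase/D-luciferin buffer, pH 7.25). Strain-specific luminescence-to-Log₁₀ CFU/well equations used; triplicate.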

Work on C=CCN1C(=O)/C(=C/c2cc(C)n(-c3cccc(C(=O)O)c3)c2C)SC1=S yielded a log10CFU/ml of 1.8.

Target: Albumin (Homo sapiens, UniProt P02768)
Sequence (P02768 whole entry): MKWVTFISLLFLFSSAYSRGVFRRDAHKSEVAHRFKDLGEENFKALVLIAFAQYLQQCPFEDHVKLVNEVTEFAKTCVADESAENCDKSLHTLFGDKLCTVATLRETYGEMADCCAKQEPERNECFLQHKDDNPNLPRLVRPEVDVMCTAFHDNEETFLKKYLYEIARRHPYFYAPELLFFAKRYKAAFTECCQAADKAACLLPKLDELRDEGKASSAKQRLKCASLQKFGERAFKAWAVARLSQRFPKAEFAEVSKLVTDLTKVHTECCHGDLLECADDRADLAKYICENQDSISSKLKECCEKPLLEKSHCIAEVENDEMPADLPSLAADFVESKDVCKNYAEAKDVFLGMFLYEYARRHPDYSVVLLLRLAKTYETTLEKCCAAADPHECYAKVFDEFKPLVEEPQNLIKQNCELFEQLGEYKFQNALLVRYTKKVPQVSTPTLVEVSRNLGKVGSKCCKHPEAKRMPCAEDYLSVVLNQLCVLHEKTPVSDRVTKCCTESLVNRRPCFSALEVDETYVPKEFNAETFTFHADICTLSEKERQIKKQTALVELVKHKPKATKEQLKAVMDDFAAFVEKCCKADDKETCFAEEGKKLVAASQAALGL
Experiment: Binding affinity to HSA by SPR method
Format: ADME
Conditions: isolated protein
How it was run: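 SPR at 25 °C; HSA amine-coupled on CM5 chip (9000–11 000 RU). Compounds at 50 µM in PBS with 5% DMSO, 30 µL/min, duplicate 60 s injections over HSA and reference surfaces. Double referencing with buffer blanks; DMSO bulk correction from calibration curve (4.5–5.8% DMSO).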

In the case of C=CCN1C(=O)/C(=C/c2ccc(-c3ccc(CCC(=O)O)cc3)o2)SC1=S, the Activity is reported as “Active”.
For C=CCN1C(=O)/C(=C/c2ccc(-c3cccc(C(=O)O)c3)o2)SC1=S, the Activity was “Active”.

Tested on: Staphylococcus epidermidis
Experiment: Antibacterial activity against Staphylococcus epidermidis CIP 105777
Format: functional
Conditions: not given

Going from C=CCN1C(=O)/C(=C/c2cccc(C(=O)O)c2)SC1=S to C=CCN1C(=O)/C(=C/c2ccc(-c3cccc(C(=O)O)c3)o2)SC1=S, the MIC falls from at least 100 µg/mL to 3.13 µg/mL (≈ 8.43 µM).

First: C=CCN1C(=O)/C(=C/c2ccc(-c3ccc(C(N)=O)cc3)o2)SC1=S
Second: C=CCN1C(=O)/C(=C/c2ccc(-c3ccc(CCC(=O)O)cc3)o2)SC1=S
The MIC of the first is higher: at least 100 µg/mL for the first, 25 µg/mL (≈ 62.6 µM) for the second.

Going from C=CCN1C(=O)/C(=C/c2ccc(-c3ccccc3)o2)SC1=S to C=CCN1C(=O)/C(=C/c2cc(C)n(-c3cccc(C(=O)O)c3)c2C)SC1=S, the MIC falls from at least 100 µg/mL to 25 µg/mL (≈ 62.7 µM).

Compound C=CCN1C(=O)/C(=C/c2cc(C)n(CC)c2C)SC1=S has an MIC of at least 100 µg/mL.

Tested on: Staphylococcus aureus
Experiment: Antibacterial activity against Staphylococcus aureus CIP 76.25
Format: functional
Conditions: not given

Going from C=CCN1C(=O)/C(=C/c2ccc(-c3ccc(C(N)=O)cc3)o2)SC1=S to C=CCN1C(=O)/C(=C/c2ccc(-c3ccc(CCC(=O)O)cc3)o2)SC1=S, the MIC falls from at least 100 µg/mL to 25 µg/mL (≈ 62.6 µM).

Going from C=CCN1C(=O)/C(=C/c2ccc(-c3ccccc3)o2)SC1=S to C=CCN1C(=O)/C(=C/c2ccc(-c3cccc(C(=O)O)c3)o2)SC1=S, the MIC falls from at least 100 µg/mL to 12.5 µg/mL (≈ 33.7 µM).

For C=CCN1C(=O)/C(=C/c2cc(C)n(-c3cccc(C(=O)O)c3)c2C)SC1=S, the MIC was 50 µg/mL (≈ 125 µM).

Tested on: CHO
Experiment: Cytotoxicity against CHO cells
Format: cell-based, Cricetulus griseus
Conditions: chinese hamster
How it was run: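 CHO cells grown in RPMI with 5% fetal calf serum, then exposed to compounds 24 h at 37 °C without serum. MTT added at 300 µg/mL final, 3 h at 37 °C dark; acidified isopropanol added, 1 h at room temperature; OD at 595 nm.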

For C=CCN1C(=O)/C(=C/c2ccc(-c3ccc(C(N)=O)cc3)o2)SC1=S, the Activity was “>= 100 ug ml-1”.
With C=CCN1C(=O)/C(=C/c2ccc(-c3ccccc3)o2)SC1=S the Activity was “>= 100 ug ml-1”.
In the case of C=CCN1C(=O)/C(=C/c2cc(C)n(-c3cccc(C(=O)O)c3)c2C)SC1=S, the Activity is reported as “>= 100 ug ml-1”.
With C=CCN1C(=O)/C(=C/c2ccc(-c3ccc(CCC(=O)O)cc3)o2)SC1=S the Activity was “>= 100 ug ml-1”.
For C=CCN1C(=O)/C(=C/c2ccc(-c3cccc(C(=O)O)c3)o2)SC1=S, the Activity was “>= 100 ug ml-1”.

Tested on: Staphylococcus epidermidis
Experiment: Antibacterial activity against Staphylococcus epidermidis RP62A
Format: functional
Conditions: not given

Compared with C=CCN1C(=O)/C(=C/c2ccc(-c3ccc(C(N)=O)cc3)o2)SC1=S, C=CCN1C(=O)/C(=C/c2ccc(-c3ccc(CCC(=O)O)cc3)o2)SC1=S is lower in MIC: at least 100 µg/mL for the first, 25 µg/mL (≈ 62.6 µM) for the second.

First: C=CCN1C(=O)/C(=C/c2ccc(-c3ccccc3)o2)SC1=S
Second: C=CCN1C(=O)/C(=C/c2ccc(-c3cccc(C(=O)O)c3)o2)SC1=S
The MIC of the first is higher: at least 100 µg/mL for the first, 12.5 µg/mL (≈ 33.7 µM) for the second.

Compound C=CCN1C(=O)/C(=C/c2cc(C)n(-c3cccc(C(=O)O)c3)c2C)SC1=S has an MIC of 25 µg/mL (≈ 62.7 µM).

Tested on: Staphylococcus aureus
Experiment: Antibacterial activity against multidrug resistant Staphylococcus aureus 49589
Format: functional
Conditions: not given
How it was run: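 Broth microdilution MIC following CLSI. Compounds were predissolved in DMSO and tested as serial 2-fold dilutions at final 100 to 0.4 µg/mL. Inoculum was 5 × 10⁵ CFU/mL, and plates were read after 18 h at 37 °C.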

Going from C=CCN1C(=O)/C(=C/c2ccc(-c3ccc(C(N)=O)cc3)o2)SC1=S to C=CCN1C(=O)/C(=C/c2ccc(-c3ccc(CCC(=O)O)cc3)o2)SC1=S, the MIC falls from at least 100 µg/mL to 25 µg/mL (≈ 62.6 µM).

Compared with C=CCN1C(=O)/C(=C/c2ccc(-c3ccccc3)o2)SC1=S, C=CCN1C(=O)/C(=C/c2ccc(-c3cccc(C(=O)O)c3)o2)SC1=S is lower in MIC: at least 100 µg/mL for the first, 25 µg/mL (≈ 67.3 µM) for the second.

C=CCN1C(=O)/C(=C/c2cc(C)n(-c3cccc(C(=O)O)c3)c2C)SC1=S gave an MIC of 25 µg/mL (≈ 62.7 µM).

Tested on: Staphylococcus epidermidis
Experiment: Antibacterial activity against Staphylococcus epidermidis 40004
Format: functional
Conditions: not given

In order of falling MIC:
1. C=CCN1C(=O)/C(=C/c2cc(C)n(-c3cccc(C(=O)O)c3)c2C)SC1=S  50 µg/mL (≈ 125 µM)
2. C=CCN1C(=O)/C(=C/c2ccc(-c3ccc(CCC(=O)O)cc3)o2)SC1=S  25 µg/mL (≈ 62.6 µM)
3. C=CCN1C(=O)/C(=C/c2ccc(-c3cccc(C(=O)O)c3)o2)SC1=S  25 µg/mL (≈ 67.3 µM)

Tested on: Staphylococcus epidermidis
Experiment: Antibacterial activity against Staphylococcus epidermidis 48155
Format: functional
Conditions: not given

In order of falling MIC:
1. C=CCN1C(=O)/C(=C/c2cc(C)n(-c3cccc(C(=O)O)c3)c2C)SC1=S  25 µg/mL (≈ 62.7 µM)
2. C=CCN1C(=O)/C(=C/c2ccc(-c3cccc(C(=O)O)c3)o2)SC1=S  25 µg/mL (≈ 67.3 µM)
3. C=CCN1C(=O)/C(=C/c2ccc(-c3ccc(CCC(=O)O)cc3)o2)SC1=S  12.5 µg/mL (≈ 31.3 µM)

Tested on: Staphylococcus epidermidis
Experiment: Antibacterial activity against Staphylococcus epidermidis 40004 biofilms assessed as bacterial count per well at 8 times MIC after 24 hrs
Format: functional
Conditions: not given
How it was run: as §1

Work on C=CCN1C(=O)/C(=C/c2cc(C)n(-c3cccc(C(=O)O)c3)c2C)SC1=S yielded a log10CFU/ml of 2.3.

Tested on: Streptococcus pneumoniae
Experiment: Antibacterial activity against Streptococcus pneumoniae CIP 103566
Format: functional
Conditions: not given

C=CCN1C(=O)/C(=C/c2ccc(-c3ccc(C(N)=O)cc3)o2)SC1=S and C=CCN1C(=O)/C(=C/c2ccc(-c3ccc(CCC(=O)O)cc3)o2)SC1=S cannot be ordered by MIC: at least 100 µg/mL for the first, at least 100 µg/mL for the second.

Compared with C=CCN1C(=O)/C(=C/c2ccc(-c3ccccc3)o2)SC1=S, C=CCN1C(=O)/C(=C/c2ccc(-c3cccc(C(=O)O)c3)o2)SC1=S is lower in MIC: at least 100 µg/mL for the first, 50 µg/mL (≈ 135 µM) for the second.

C=CCN1C(=O)/C(=C/c2cc(C)n(-c3cccc(C(=O)O)c3)c2C)SC1=S gave an MIC of 25 µg/mL (≈ 62.7 µM).

Tested on: not listed separately
Experiment: Inhibition of Escherichia coli RNA polymerase sigma-70 factor
Conditions: not given

C=CCN1C(=O)/C(=C/c2cccc(C(=O)O)c2)SC1=S and C=CCN1C(=O)/C(=C/c2cc(C)n(CC)c2C)SC1=S cannot be ordered by IC50: at least 100 µM for the first, at least 100 µM for the second.

Tested on: Clostridioides difficile
Experiment: Antibacterial activity against Clostridium difficile DSM 1296
Format: functional
Conditions: not given

Compared with C=CCN1C(=O)/C(=C/c2ccc(-c3ccc(C(N)=O)cc3)o2)SC1=S, C=CCN1C(=O)/C(=C/c2ccc(-c3ccc(CCC(=O)O)cc3)o2)SC1=S is lower in MIC: at least 100 µg/mL for the first, 50 µg/mL (≈ 125 µM) for the second.

Going from C=CCN1C(=O)/C(=C/c2ccc(-c3ccccc3)o2)SC1=S to C=CCN1C(=O)/C(=C/c2ccc(-c3cccc(C(=O)O)c3)o2)SC1=S, the MIC falls from at least 100 µg/mL to 12.5 µg/mL (≈ 33.7 µM).

With C=CCN1C(=O)/C(=C/c2cc(C)n(-c3cccc(C(=O)O)c3)c2C)SC1=S the MIC was 6.25 µg/mL (≈ 15.7 µM).

Tested on: Escherichia coli
Experiment: Inhibition of RNA polymerase sigma-70 transcription in Escherichia coli at 10 uM
Format: functional
Conditions: not given

In order of rising inhibition at 10 µM:
1. C=CCN1C(=O)/C(=C/c2cc(C)n(CC)c2C)SC1=S  5%
2. C=CCN1C(=O)/C(=C/c2ccc(-c3ccccc3)o2)SC1=S  46%
3. C=CCN1C(=O)/C(=C/c2ccc(-c3ccc(CCC(=O)O)cc3)o2)SC1=S  68%
4. C=CCN1C(=O)/C(=C/c2ccc(-c3cccc(C(=O)O)c3)o2)SC1=S  97%
5. C=CCN1C(=O)/C(=C/c2cc(C)n(-c3cccc(C(=O)O)c3)c2C)SC1=S  100%
6. C=CCN1C(=O)/C(=C/c2ccc(-c3ccc(C(N)=O)cc3)o2)SC1=S  102%

Tested on: Escherichia coli
Experiment: Antibacterial activity against Escherichia coli tolC CGSC 5633 in presence of 1% HSA
Format: functional, organism-based
Conditions: not given

For C=CCN1C(=O)/C(=C/c2ccc(-c3ccc(CCC(=O)O)cc3)o2)SC1=S, the Activity was “inactive”.
For C=CCN1C(=O)/C(=C/c2ccc(-c3cccc(C(=O)O)c3)o2)SC1=S, the Activity was “inactive”.

Tested on: Bacillus anthracis
Experiment: Antibacterial activity against Bacillus anthracis 9131
Format: functional
Conditions: not given

In order of rising MIC:
1. C=CCN1C(=O)/C(=C/c2ccc(-c3ccccc3)o2)SC1=S  0.78 µg/mL (≈ 2.38 µM)
2. C=CCN1C(=O)/C(=C/c2cc(C)n(-c3cccc(C(=O)O)c3)c2C)SC1=S  6.25 µg/mL (≈ 15.7 µM)
3. C=CCN1C(=O)/C(=C/c2ccc(-c3cccc(C(=O)O)c3)o2)SC1=S  6.25 µg/mL (≈ 16.8 µM)
4. C=CCN1C(=O)/C(=C/c2ccc(-c3ccc(C(N)=O)cc3)o2)SC1=S  12.5 µg/mL (≈ 33.7 µM)
5. C=CCN1C(=O)/C(=C/c2ccc(-c3ccc(CCC(=O)O)cc3)o2)SC1=S  12.5 µg/mL (≈ 31.3 µM)

Tested on: Staphylococcus epidermidis
Experiment: Antibacterial activity against Staphylococcus epidermidis RP62A biofilms assessed as bacterial count per well at 8 times MIC after 24 hrs
Format: functional
Conditions: not given
How it was run: as §1

In the case of C=CCN1C(=O)/C(=C/c2cc(C)n(-c3cccc(C(=O)O)c3)c2C)SC1=S, the log10CFU/ml is reported as 2.8.

From ChEMBL document CHEMBL1148734, “Structure-activity relationships of phenyl-furanyl-rhodanines as inhibitors of RNA polymerase with antibacterial activity on biofilms” (J Med Chem, 2007)
